{"source": "ChEMBL document CHEMBL1137781", "about": "“Synthesis and preclinical evaluation of novel PET probes for P-glycoprotein function and expression” (J Med Chem, 2009)", "details_in_all_cases": "in vivo", "key": {"Brain [1]": {"tested_on": "Brain", "assay": "Biodistribution in 15 mg/kg unlabeled 6,7-dimethoxy-2-(3-(5-methoxy-3,4-dihydronaphthalen-1(2H)-ylidene)propyl)-1,2,3,4-tetrahydroisoquinoline pretreated Wistar rat brain at 13+/-2 MBq, iv after 56 mins", "assay_type": "ADME, organism-based", "parameters": "dose 15 mg/kg, route intravenous", "method_in_brief": "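Male Wistar rats given saline or unlabeled compound (15 mg/kg, 10 mg/mL in saline with 35% ethanol) via tail vein. [11C] tracer then given via penile vein. Dynamic microPET under anesthesia, with a 3D ROI drawn over the whole brain. SUV taken from the time-activity curve (frames 4×60 s, 3×120 s, 4×300 s, 3×600 s), assuming a density of 1 g/mL. Mean ± SEM.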"}, "Pancreas": {"tested_on": "Pancreas", "assay": "Biodistribution in Wistar rat pancreas at 11+/-2 MBq, iv after 80 mins", "assay_type": "ADME, organism-based", "method_in_brief": "(§1)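 Male Wistar rats (12 h light/dark, chow ad libitum) were fitted with a femoral arterial cannula under isoflurane. They were pretreated via tail vein with saline, cyclosporin A (50 mg/kg), or nonradioactive tracer compound (15 mg/kg; 10 mg/mL in saline with 35% ethanol). The 11C tracer was then given via penile vein, followed by 76 min microPET. Animals were then terminated; excised tissues were weighed and gamma-counted with decay correction. Values are SUVs (tissue MBq/g × body weight g / injected MBq).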"}, "Striatum [2]": {"tested_on": "Striatum", "assay": "Biodistribution in 15 mg/kg unlabeled 6,7-dimethoxy-2-(3-(5-methoxy-3,4-dihydronaphthalen-1(2H)-ylidene)propyl)-1,2,3,4-tetrahydroisoquinoline pretreated Wistar rat striatum at 13+/-2 MBq, iv after 80 mins", "assay_type": "ADME, organism-based", "parameters": "dose 15 mg/kg, route intravenous", "method_in_brief": "(§2)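 Male Wistar rats given saline or unlabeled compound via tail vein: 15 mg/kg, dissolved at 10 mg/mL in saline with 35% ethanol. [11C] tracer (8-15 MBq) then given via penile vein. After microPET scanning the anesthetized rats were killed. Tissues were excised and weighed, and blood was spun for plasma and cell fraction. γ counting with decay correction. Results as SUV (tissue MBq/g × body weight/injected dose).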"}, "Duodenum": {"tested_on": "Duodenum", "assay": "Biodistribution in 15 mg/kg unlabeled 6,7-dimethoxy-2-(3-(5-methoxy-3,4-dihydronaphthalen-1(2H)-ylidene)propyl)-1,2,3,4-tetrahydroisoquinoline pretreated Wistar rat duodenum at 13+/-2 MBq, iv after 80 mins", "assay_type": "ADME, organism-based", "parameters": "dose 15 mg/kg, route intravenous", "method_in_brief": "as §2"}, "Hippocampus [3]": {"tested_on": "Hippocampus", "assay": "Biodistribution in Wistar rat hippocampus at 11+/-2 MBq, iv after 80 mins", "assay_type": "ADME, organism-based", "method_in_brief": "as §1"}, "[4]": {"assay": "Biodistribution in Wistar rat fat at 11+/-2 MBq, iv after 80 mins", "assay_type": "ADME, organism-based, Adipose tissue", "method_in_brief": "as §1"}, "Cerebellum": {"tested_on": "Cerebellum", "assay": "Biodistribution in 15 mg/kg unlabeled 6,7-dimethoxy-2-(3-(5-methoxy-3,4-dihydronaphthalen-1(2H)-ylidene)propyl)-1,2,3,4-tetrahydroisoquinoline pretreated Wistar rat cerebellum at 13+/-2 MBq, iv after 80 mins", "assay_type": "ADME, organism-based", "parameters": "dose 15 mg/kg, route intravenous", "method_in_brief": "as §2"}, "Lung [5]": {"tested_on": "Lung", "assay": "Biodistribution in Wistar rat lung at 11+/-2 MBq, iv after 80 mins", "assay_type": "ADME, organism-based", "method_in_brief": "as §1"}, "[6]": {"assay": "Biodistribution in 15 mg/kg unlabeled 6,7-dimethoxy-2-(3-(5-methoxy-3,4-dihydronaphthalen-1(2H)-ylidene)propyl)-1,2,3,4-tetrahydroisoquinoline pretreated Wistar rat parietal/temporal/occipital cortex at 13+/-2 MBq, iv after 80 mins", "assay_type": "ADME, organism-based", "parameters": "dose 15 mg/kg, route intravenous", "method_in_brief": "as §2"}, "[7]": {"assay": "Biodistribution in Wistar rat trachea at 11+/-2 MBq, iv after 80 mins", "assay_type": "ADME, organism-based"}, "Plasma [8]": {"tested_on": "Plasma", "assay": "Biodistribution in 15 mg/kg unlabeled 6,7-dimethoxy-2-(3-(5-methoxy-3,4-dihydronaphthalen-1(2H)-ylidene)propyl)-1,2,3,4-tetrahydroisoquinoline pretreated Wistar rat plasma at 13+/-2 MBq, iv after 80 mins", "assay_type": "ADME, organism-based", "parameters": "dose 15 mg/kg, route intravenous", "method_in_brief": "as §2"}, "[9]": {"assay": "Biodistribution in Wistar rat frontal cortex at 11+/-2 MBq, iv after 80 mins", "assay_type": "ADME, organism-based", "method_in_brief": "as §1"}, "Brain [10]": {"tested_on": "Brain", "assay": "Biodistribution in Wistar rat brain at 11+/-2 MBq, iv after 56 mins", "assay_type": "ADME, organism-based"}, "Hippocampus [11]": {"tested_on": "Hippocampus", "assay": "Biodistribution in 15 mg/kg unlabeled 6,7-dimethoxy-2-(3-(5-methoxy-3,4-dihydronaphthalen-1(2H)-ylidene)propyl)-1,2,3,4-tetrahydroisoquinoline pretreated Wistar rat hippocampus at 13+/-2 MBq, iv after 80 mins", "assay_type": "ADME, organism-based", "parameters": "dose 15 mg/kg, route intravenous", "method_in_brief": "as §2"}, "[12]": {"assay": "Biodistribution in Wistar rat parietal/temporal/occipital cortex at 11+/-2 MBq, iv after 80 mins", "assay_type": "ADME, organism-based", "method_in_brief": "as §1"}, "Muscle tissue": {"tested_on": "Muscle tissue", "assay": "Biodistribution in Wistar rat muscle at 11+/-2 MBq, iv after 80 mins", "assay_type": "ADME, organism-based", "method_in_brief": "as §1"}, "Spleen": {"tested_on": "Spleen", "assay": "Biodistribution in Wistar rat spleen at 11+/-2 MBq, iv after 80 mins", "assay_type": "ADME, organism-based"}, "Striatum [13]": {"tested_on": "Striatum", "assay": "Biodistribution in Wistar rat striatum at 11+/-2 MBq, iv after 80 mins", "assay_type": "ADME, organism-based"}, "[14]": {"assay": "Biodistribution in Wistar rat entorhinal cortex at 11+/-2 MBq, iv after 80 mins", "assay_type": "ADME, organism-based", "method_in_brief": "as §1"}, "Lung [15]": {"tested_on": "Lung", "assay": "Biodistribution in 15 mg/kg unlabeled 6,7-dimethoxy-2-(3-(5-methoxy-3,4-dihydronaphthalen-1(2H)-ylidene)propyl)-1,2,3,4-tetrahydroisoquinoline pretreated Wistar rat lung at 13+/-2 MBq, iv after 80 mins", "assay_type": "ADME, organism-based", "parameters": "dose 15 mg/kg, route intravenous", "method_in_brief": "as §2"}, "Plasma [16]": {"tested_on": "Plasma", "assay": "Biodistribution in Wistar rat plasma at 11+/-2 MBq, iv after 80 mins", "assay_type": "ADME, organism-based", "method_in_brief": "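Male Wistar rats under isoflurane with saline pretreatment via tail vein. Carbon-11 tracer (8–15 MBq, saline-diluted) was given via the penile vein. After the 76 min microPET list-mode scan, the anesthetized animals were killed and blood collected. Plasma was separated by centrifugation (5 min, 1000g), weighed, and gamma-counted with decay correction. Results are given as SUV (tissue MBq/g × body weight/injected dose).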"}, "[17]": {"assay": "Biodistribution in Wistar rat cingulate cortex at 11+/-2 MBq, iv after 80 mins", "assay_type": "ADME, organism-based"}, "[18]": {"assay": "Biodistribution in 15 mg/kg unlabeled 6,7-dimethoxy-2-(3-(5-methoxy-3,4-dihydronaphthalen-1(2H)-ylidene)propyl)-1,2,3,4-tetrahydroisoquinoline pretreated Wistar rat trachea at 13+/-2 MBq, iv after 80 mins", "assay_type": "ADME, organism-based", "parameters": "dose 15 mg/kg, route intravenous", "method_in_brief": "as §2"}, "[19]": {"assay": "Biodistribution in Wistar rat bulbus olfactorius at 11+/-2 MBq, iv after 80 mins", "assay_type": "ADME, organism-based, Olfactory bulb"}, "[20]": {"assay": "Biodistribution in Wistar rat red blood cells at 11+/-2 MBq, iv after 80 mins", "assay_type": "ADME, organism-based, Erythrocyte"}, "[21]": {"assay": "Biodistribution in Wistar rat amygdala at 11+/-2 MBq, iv after 80 mins", "assay_type": "ADME, organism-based"}}, "data": [{"smiles": "COc1cc2c(cc1OC)CN(CC/C=C1\\CCCc3c(O[11CH3])cccc31)CC2", "values": [{"measurement": "SUV", "setting": "Brain [1]", "result": 0.68}, {"measurement": "SUV", "setting": "Pancreas", "result": 4.02}, {"measurement": "SUV", "setting": "Striatum [2]", "result": 0.4}, {"measurement": "SUV", "setting": "Duodenum", "result": 1.01}, {"measurement": "SUV", "setting": "Hippocampus [3]", "result": 0.45}, {"measurement": "SUV", "setting": "[4]", "result": 0.35}, {"measurement": "SUV", "setting": "Cerebellum", "result": 0.4}, {"measurement": "SUV", "setting": "Lung [5]", "result": 1.34}, {"measurement": "SUV", "setting": "[6]", "result": 0.43}, {"measurement": "SUV", "setting": "[7]", "result": 1.25}, {"measurement": "SUV", "setting": "Plasma [8]", "result": 0.56}, {"measurement": "SUV", "setting": "[9]", "result": 0.65}, {"measurement": "SUV", "setting": "Brain [10]", "result": 0.88}, {"measurement": "SUV", "setting": "Hippocampus [11]", "result": 0.44}, {"measurement": "SUV", "setting": "[12]", "result": 0.65}, {"measurement": "SUV", "setting": "Muscle tissue", "result": 0.52}, {"measurement": "SUV", "setting": "Spleen", "result": 2.66}, {"measurement": "SUV", "setting": "Striatum [13]", "result": 0.46}, {"measurement": "SUV", "setting": "[14]", "result": 0.55}, {"measurement": "SUV", "setting": "Lung [15]", "result": 2.13}, {"measurement": "SUV", "setting": "Plasma [16]", "result": 0.49}, {"measurement": "SUV", "setting": "[17]", "result": 0.7}, {"measurement": "SUV", "setting": "[18]", "result": 0.82}, {"measurement": "SUV", "setting": "[19]", "result": 0.64}, {"measurement": "SUV", "setting": "[20]", "result": 0.24}, {"measurement": "SUV", "setting": "[21]", "result": 0.65}]}]}
